Experimental data as given in ChEMBL document CHEMBL4261510, “Synthesis of novel inhibitors of α-amylase based on the thiazolidine-4-one skeleton containing a pyrazole moiety and their configurational studies” (Medchemcomm, 2017).

Key:
[1] = target: Alpha amylase (Homo sapiens) (UniProt P0DUB6); assay: Inhibition of human alpha-amylase at 50 ug/ml using starch as substrate preincubated for 30 mins by 3,5-dinitrosalicylic acid color reagent based assay relative to control
Method in brief: (§1)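 Test samples were prepared as a DMSO stock of 10 mg/10 mL and assayed at 50, 100 and 200 μg mL–1. Enzyme was at 1 unit per mL in 20 mM sodium phosphate, pH 6.9. Sample and enzyme were incubated 30 min at 25 °C. DNSA colour reagent was added, then heated 15 min at 85 °C and read at 595 nm. Soluble potato starch (0.5–1% w/v) was the substrate. Inhibition % was taken against a DMSO control, with blanks correcting background.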

[2] = target: Alpha amylase (Homo sapiens) (UniProt P0DUB6); assay: Inhibition of human alpha-amylase at 100 ug/ml using starch as substrate preincubated for 30 mins by 3,5-dinitrosalicylic acid color reagent based assay relative to control; method in brief: as §1
[3] = target: Alpha amylase (Homo sapiens) (UniProt P0DUB6); assay: Inhibition of human alpha-amylase at 200 ug/ml using starch as substrate preincubated for 30 mins by 3,5-dinitrosalicylic acid color reagent based assay relative to control; method in brief: as §1

Alpha amylase (Homo sapiens), sequence (P0DUB6 whole entry, looked up): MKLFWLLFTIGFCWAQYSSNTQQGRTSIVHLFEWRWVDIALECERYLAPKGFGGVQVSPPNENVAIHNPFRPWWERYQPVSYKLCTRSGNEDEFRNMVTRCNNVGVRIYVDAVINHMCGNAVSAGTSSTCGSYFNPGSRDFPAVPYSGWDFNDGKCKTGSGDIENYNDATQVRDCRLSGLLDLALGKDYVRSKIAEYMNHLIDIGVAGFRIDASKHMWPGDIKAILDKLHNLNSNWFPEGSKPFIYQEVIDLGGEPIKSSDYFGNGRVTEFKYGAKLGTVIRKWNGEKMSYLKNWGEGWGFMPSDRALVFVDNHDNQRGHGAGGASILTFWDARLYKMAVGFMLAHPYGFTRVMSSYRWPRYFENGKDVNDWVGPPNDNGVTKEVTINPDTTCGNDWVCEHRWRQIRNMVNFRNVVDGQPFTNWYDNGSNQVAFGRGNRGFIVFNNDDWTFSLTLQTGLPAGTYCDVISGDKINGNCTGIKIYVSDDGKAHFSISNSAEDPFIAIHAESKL

Structure (SMILES)	inhibition [1] [%]	inhibition [2] [%]	inhibition [3] [%]
Cc1ccc(/N=C2/NC(=O)/C(=C/c3cn(-c4ccccc4)nc3-c3ccc(Br)cc3)S2)cc1	52.1	72.9	97.4
Cc1ccc(/N=C2/NC(=O)/C(=C/c3cn(-c4ccccc4)nc3-c3ccc(C)cc3)S2)cc1	79.2	83.7	84
COc1ccc(-c2nn(-c3ccccc3)cc2/C=C2\S/C(=N\c3ccc(C)cc3)NC2=O)cc1	75.9	90	92.2
Cc1ccc(/N=C2/NC(=O)/C(=C/c3cn(-c4ccccc4)nc3-c3ccc(F)cc3)S2)cc1	77.1	81.6	78
Cc1ccc(/N=C2/NC(=O)/C(=C/c3cn(-c4ccccc4)nc3-c3ccc(Cl)cc3)S2)cc1	50.9	81.1	75
C[C@H]1O[C@H](O[C@H]2[C@H](O)[C@@H](O)[C@@H](O[C@H]3[C@H](O)[C@@H](O)C(O)O[C@@H]3CO)O[C@@H]2CO)[C@H](O)[C@@H](O)[C@@H]1N[C@H]1C=C(CO)[C@@H](O)[C@H](O)[C@H]1O (some centres undefined)	48.6	53.8	63.7
Cc1ccc(/N=C2/NC(=O)/C(=C/c3cn(-c4ccccc4)nc3-c3ccc([N+](=O)[O-])cc3)S2)cc1	65.1	88.2	58
Cc1ccc(/N=C2/NC(=O)/C(=C/c3cn(-c4ccccc4)nc3-c3ccccc3)S2)cc1	48.1	81.6	84.3
